Measured values from ChEMBL document CHEMBL5380775, “Visible-Light-Controlled Histone Deacetylase Inhibitors for Targeted Cancer Therapy” (J Med Chem, 2023).
Blank lines part the entries; values can stand above or below the compound they belong to. Activity calls are given as the source filed them. The calls are words filed in the database; no cut-off is given here.

Experiments:
MCF7 [1] = assay: Cytotoxicity against human MCF7 cells assessed as reduction in cell viability at 50 uM incubated for 48 hrs in presence of illumination with 380 nm light by MTS assay; assay type: functional, cell-based
Outline: (§1)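 HT29 and MCF7 cells in DMEM with 10% FBS, seeded at 1 × 10⁴ cells/well; compound added 24 h later. Dark stocks heated to 60 or 80 °C; light stocks preilluminated 3 min at 380 or 550 nm. Tested at 50 μM, final DMSO 0.5%, for 48 h. MTS read 2 h at 37 °C, absorbance 490 nm; viability as % of nontreated cells.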

HT-29 [2] = assay: Cytotoxicity against human HT-29 cells assessed as reduction in cell viability at 50 uM incubated for 48 hrs in presence of illumination with 550 nm light by MTS assay; assay type: functional, cell-based; outline: as §1
HeLa [3] = assay: Anticancer activity against human HeLa cells assessed as reduction in cell viability upto 100 uM incubated for 48 hrs in dark by MTS assay; assay type: functional, cell-based
Outline: (§2)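 HeLa cells in DMEM with 10% FBS, seeded at 5 × 10³ cells/well 24 h before treatment. Dark stocks heated to 60 or 80 °C. Light stocks preilluminated 3 min at 380 nm (11 mW/cm²). Stocks diluted in DMEM to 20× final, final DMSO 0.5%. Exposure 24 or 48 h. MTS read 2 h at 37 °C, absorbance 490 nm; % of nontreated cells.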

HT-29 [4] = assay: Cytotoxicity against human HT-29 cells assessed as reduction in cell viability at 50 uM incubated for 48 hrs in dark condition by MTS assay; assay type: functional, cell-based; outline: as §1
HT-29 [5] = assay: Cytotoxicity against human HT-29 cells assessed as reduction in cell viability at 50 uM incubated for 48 hrs in presence of illumination with 380 nm light by MTS assay; assay type: functional, cell-based; outline: as §1
[6] = Stability of compound in DMSO assessed as half life at 25 to 50 uM in presence of illumination with 380 to 550 nm light; assay type: physicochemical; conditions: dose 25-50 µM
Outline: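 Solutions of 25–50 μM in DMSO illuminated 2 min at the cis-forming wavelength. Absorbance then followed at fixed intervals in the dark at room temperature, at the wavelength of largest isomer difference. Half-life from an exponential-decay fit.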

KG-1 [7] = assay: Cytotoxicity against human KG-1 cells assessed as reduction in cell viability at 50 uM incubated for 48 hrs in presence of illumination with 550 nm light by celltiter glo assay; assay type: functional, cell-based
Outline: (§3)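 KG1 suspension cells grown in IMDM with 20% FBS, 1 × 10⁴ cells/well. Dark stocks heated to 60 or 80 °C; light stocks preilluminated 3 min at 380 or 550 nm. Exposure 50 μM for 48 h. CellTiter-Glo added, 10 min at room temperature, luminescence read; % of nontreated cells.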

KG-1 [8] = assay: Cytotoxicity against human KG-1 cells assessed as reduction in cell viability at 50 uM incubated for 48 hrs in dark condition by celltiter glo assay; assay type: functional, cell-based; outline: as §3
KG-1 [9] = assay: Cytotoxicity against human KG-1 cells assessed as reduction in cell viability at 50 uM incubated for 48 hrs in presence of illumination with 380 nm light by celltiter glo assay; assay type: functional, cell-based; outline: as §3
HeLa [10] = assay: Anticancer activity against human HeLa cells assessed as inhibition of cell growth incubated for 24 hrs in dark condition by MTS assay; assay type: functional, cell-based; outline: as §2
[11] = target: Histone deacetylase (Homo sapiens) (UniProt Q13547+O15379+Q9UBN7+Q92769+Q9UQL6+Q8WUI4+Q9BY41+Q96DB2+P56524+Q9UKV0+Q969S8); assay: Inhibition of HDAC in human HeLa cells at 50 uM incubated for 3 hrs by fluorescence based analysis; assay type: cell-based
Outline: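 Live-cell HDAC assay: HeLa in DMEM/10% FBS, 15 × 10³ cells/well, seeded 24 h before. Compound added at 50 μM final, either heat-relaxed to trans (60 or 80 °C, dark) or LED-illuminated 3 min. Boc-Lys(Ac)-AMC substrate at 100 μM final, 3 h at 37 °C. […] Fluorescence ex 380/em 460 nm. Activity as % of untreated cells after no-substrate blank subtraction.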

MCF7 [12] = assay: Cytotoxicity against human MCF7 cells assessed as reduction in cell viability at 50 uM incubated for 48 hrs in presence of illumination with 550 nm light by MTS assay; assay type: functional, cell-based; outline: as §1
MCF7 [13] = assay: Cytotoxicity against human MCF7 cells assessed as reduction in cell viability at 50 uM incubated for 48 hrs in dark condition by MTS assay; assay type: functional, cell-based; outline: as §1
HeLa [14] = assay: Anticancer activity against human HeLa cells assessed as inhibition of cell growth incubated for 48 hrs in dark by MTS assay; assay type: functional, cell-based; outline: as §2
[15] = Stability of the compound assessed as half life in buffer; assay type: physicochemical
HeLa [16] = assay: Anticancer activity against human HeLa cells assessed as inhibition of cell growth incubated for 48 hrs in presence of illumination with 380 nm light by MTS assay; assay type: functional, cell-based; outline: as §2
Histone deacetylase 1 [17] = target: T1, Histone deacetylase 1 (Homo sapiens, UniProt Q13547); assay: Inhibition of human recombinant HDAC1 using Boc-Lys(Ac)-AMC as substrate incubated for 1 hrs in presence of illumination with 380 nm light by fluorescence based assay
T1 sequence (Q13547 whole entry): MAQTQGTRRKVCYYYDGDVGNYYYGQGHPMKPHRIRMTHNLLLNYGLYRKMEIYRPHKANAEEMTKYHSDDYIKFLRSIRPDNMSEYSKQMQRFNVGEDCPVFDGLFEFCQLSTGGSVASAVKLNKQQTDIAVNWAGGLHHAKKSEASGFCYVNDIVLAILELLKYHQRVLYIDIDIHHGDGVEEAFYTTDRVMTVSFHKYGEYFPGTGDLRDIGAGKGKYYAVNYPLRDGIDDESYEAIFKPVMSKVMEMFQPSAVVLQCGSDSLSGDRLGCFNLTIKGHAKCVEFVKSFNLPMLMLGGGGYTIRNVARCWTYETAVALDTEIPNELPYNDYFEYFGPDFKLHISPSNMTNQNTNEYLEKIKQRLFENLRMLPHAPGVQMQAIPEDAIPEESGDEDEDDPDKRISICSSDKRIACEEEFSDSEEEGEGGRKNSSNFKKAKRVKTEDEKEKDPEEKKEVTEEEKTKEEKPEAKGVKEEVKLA

[18] = Stability of the compound assessed as half life in DMEM by HPLC analysis; assay type: physicochemical
Outline: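 10 mM DMSO stock illuminated 2 min (LED array plate at maximum power, e.g. 380 nm at 11 mW/cm²), then diluted to 10 μM in DMEM with 0.1% DMSO. Kept at 37 °C in an incubator in the dark; samples taken at fixed intervals and analysed by HPLC. Cis thermal half-life obtained by fitting the decay to an exponential function.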

Histone deacetylase 1 [19] = target: T1, Histone deacetylase 1; assay: Inhibition of human recombinant HDAC1 using Boc-Lys(Ac)-AMC as substrate at 0.003 to 10 uM incubated for 1 hrs in dark by fluorescence based assay; conditions: dose 0.003-10 µM
Outline: (§4)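 Recombinant human HDAC1 at 8 ng/well with Boc-Lys(Ac)-AMC 15 μM in Tris buffer pH 8 with 0.1 mg/mL BSA. Compound 10 μM to 3 nM, 1 h at room temperature. Dark: stocks heated to 60 or 80 °C. Light: stocks preilluminated 3 min, then continuous 550 nm at 6 mW/cm². […] Fluorescence ex 380/em 460 nm, blank-subtracted.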

Histone deacetylase 1 [20] = target: T1, Histone deacetylase 1; assay: Inhibition of human recombinant HDAC1 using Boc-Lys(Ac)-AMC as substrate incubated for 1 hrs in dark by fluorescence based assay
Histone deacetylase 1 [21] = target: T1, Histone deacetylase 1; assay: Inhibition of human recombinant HDAC1 using Boc-Lys(Ac)-AMC as substrate incubated for 1 hrs in presence of illumination with 550 nm light by fluorescence based assay
Histone deacetylase 1 [22] = target: T1, Histone deacetylase 1; assay: Inhibition of human recombinant HDAC1 using Boc-Lys(Ac)-AMC as substrate at 0.003 to 10 uM incubated for 1 hrs in presence of illumination with 550 nm light by fluorescence based assay; conditions: dose 0.003-10 µM; outline: as §4
Histone deacetylase 1 [23] = target: T1, Histone deacetylase 1; assay: Inhibition of human recombinant HDAC1 using Boc-Lys(Ac)-AMC as substrate incubated for 1 hrs in presence of illumination with 420 nm light by fluorescence based assay
[24] = in the assay text read “380 nm light” for “550 nm light”

SMILES: COc1cc(F)c(/N=N/c2c(F)cc(/C=C/C(=O)NO)cc2F)c(F)c1
- half-life at up to 50 µM [6]: 218 h

SMILES: COc1ccc(/N=N/c2ccc(/C=C/C(=O)NO)cc2)cc1
- half-life at up to 50 µM [6]: 2.7 h
- half-life [15]: 2.7 h

SMILES: COc1cc(F)c(/N=N/c2c(F)cc(/C=C/C(=O)Nc3ccccc3N)cc2F)c(F)c1
- Activity (MCF7 [1]): Active
- Activity (HT-29 [2]): Active
- inhibition (HeLa [14]): inactive
- Activity (HT-29 [4]): inactive
- Activity (HT-29 [5]): Active
- half-life at up to 50 µM [6]: 223 h
- Activity (KG-1 [7]): Active
- Activity (KG-1 [8]): inactive
- Activity (KG-1 [9]): Active
- inhibition [11]: Active
- Activity (MCF7 [12]): Active
- Activity (MCF7 [13]): inactive

SMILES: COc1ccc(/N=N/c2ccc(/C=C/C(=O)Nc3ccccc3N)cc2F)c(F)c1
- inhibition (HeLa [14]): inactive
- inhibition (HeLa [16]): inactive
- IC50 (Histone deacetylase 1 [17]): 0.46 µM
- half-life at up to 50 µM [6]: 9.9 h

SMILES: COc1cc(F)c(/N=N/c2c(F)cc(C(=O)Nc3ccccc3N)cc2F)c(F)c1
- Activity (MCF7 [1]): Active
- Activity (HT-29 [2]): Active
- Activity (HT-29 [4]): inactive
- Activity (HT-29 [5]): Active
- half-life at up to 50 µM [6]: 1010 h
- half-life [18]: 113 h
- Activity (KG-1 [7]): Active
- Activity (KG-1 [8]): inactive
- Activity (KG-1 [9]): Active
- inhibition [11]: Active
- Activity (MCF7 [12]): Active
- Activity (MCF7 [13]): inactive

SMILES: COc1cc(Cl)c(/N=N/c2c(Cl)cc(/C=C/C(=O)Nc3ccccc3N)cc2Cl)c(Cl)c1
- half-life at up to 50 µM [6]: 13.8 h
- inhibition (Histone deacetylase 1 [19]): inactive

SMILES: COc1cc(Cl)c(/N=N/c2c(Cl)cc(C(=O)Nc3ccccc3N)cc2Cl)c(Cl)c1
- half-life at up to 50 µM [6]: 8.3 h
- inhibition (Histone deacetylase 1 [20]): inactive
- inhibition (Histone deacetylase 1 [21]): inactive
- inhibition (Histone deacetylase 1 [19]): inactive
- inhibition (Histone deacetylase 1 [22]): inactive

SMILES: CN(C)c1cc(F)c(/N=N/c2c(F)cc(/C=C/C(=O)Nc3ccccc3N)cc2F)c(F)c1
- half-life at up to 50 µM [6]: 5.4 h
- IC50 (Histone deacetylase 1 [23]): 1.2 µM
- inhibition (Histone deacetylase 1 [19]): inactive

SMILES: COc1ccc(/N=N/c2ccc(/C=C/C(=O)Nc3ccccc3N)cc2Cl)c(Cl)c1
- inhibition (HeLa [14]): inactive
- inhibition (HeLa [16]): inactive
- half-life at up to 50 µM [6]: 4.3 h

SMILES: CN(C)c1cc(Cl)c(/N=N/c2c(Cl)cc(/C=C/C(=O)Nc3ccccc3N)cc2Cl)c(Cl)c1
- half-life at up to 50 µM [6]: 0.135 h
- IC50 (Histone deacetylase 1 [23]): 5 µM

SMILES: COc1cc(F)c(/N=N/c2c(F)cc(/C=C/C(=O)Nc3ccccc3N)cc2Cl)c(Cl)c1
- Activity (MCF7 [1]): Active
- Activity (HT-29 [2]): Active
- inhibition (HeLa [14]): inactive
- Activity (HT-29 [4]): inactive
- Activity (HT-29 [5]): Active
- half-life at up to 50 µM [6]: 178 h
- Activity (KG-1 [7]): Active
- Activity (KG-1 [8]): inactive
- Activity (KG-1 [9]): Active
- inhibition [11]: Active
- Activity (MCF7 [12]): Active
- Activity (MCF7 [13]): inactive

Second part, led by results:

- half-life at up to 50 µM [6]: 4.5 h
- inhibition [11]: Active
SMILES: COc1ccc(/N=N/c2ccc(/C=C/C(=O)Nc3cc(-c4cccs4)ccc3N)cc2)cc1
- Activity (MCF7 [1]): Active
- Activity (HT-29 [2]; [24]): Active
- Activity (HeLa [3]): inactive
- Activity (HT-29 [4]): inactive
- Activity (HT-29 [5]): Active
- Activity (KG-1 [7]): Active
- Activity (KG-1 [8]): inactive
- Activity (KG-1 [9]): Active
- inhibition (HeLa [10]): inactive
- Activity (MCF7 [12]): Active
- Activity (MCF7 [13]): inactive

- half-life at up to 50 µM [6]: 20.8 h
SMILES: COc1ccc(/N=N/c2ccc(C(=O)Nc3ccccc3N)cc2)cc1
- inhibition (HeLa [14]): inactive

- half-life at up to 50 µM [6]: 18.7 h
SMILES: COc1ccc(/N=N/c2ccc(C(=O)NO)cc2)cc1

- half-life at up to 50 µM [6]: 20.1 h
SMILES: COc1ccc(/N=N/c2ccc(CCC(=O)Nc3ccccc3N)cc2)cc1
- inhibition (HeLa [14]): inactive
- Activity (HeLa [16]): inactive

- half-life at up to 50 µM [6]: 3.1 h
- half-life [18]: 0.667 h
- inhibition [11]: Active
SMILES: COc1ccc(/N=N/c2ccc(/C=C/C(=O)Nc3ccccc3N)cc2)cc1
- Activity (MCF7 [1]): Active
- Activity (HT-29 [2]; [24]): Active
- Activity (HeLa [3]): inactive
- Activity (HT-29 [4]): inactive
- Activity (HT-29 [5]): Active
- Activity (KG-1 [7]): Active
- Activity (KG-1 [8]): inactive
- Activity (KG-1 [9]): Active
- Activity (MCF7 [12]): Active
- Activity (MCF7 [13]): inactive

- half-life at up to 50 µM [6]: 0.0717 h
SMILES: CN(C)c1ccc(/N=N/c2ccc(C(=O)Nc3ccccc3N)cc2)cc1
